Results as given in ChEMBL document CHEMBL5705892, “MK-2206, an allosteric Akt inhibitor, enhances antitumor efficacy by standard chemotherapeutic agents or molecular targeted drugs in vitro and in vivo” (Mol Cancer Ther, 2010).
Activity calls are given as the source filed them. The rule behind the calls is not given here.

Key:
[1] = test system: HCC70; experiment: Antiproliferative activity against human HCC70 cells assessed as reduction in cell proliferation measured after 72 hrs by celltiter-glo assay; type: functional, cell-based; details: HCC70, 72 h
Summary of the method: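 Cells in RPMI 1640 with 10% heat-inactivated FBS at 37°C and 5% CO₂ were seeded at 2 to 3 × 10³ per well. […] Growth was read as cellular ATP by CellTiter-Glo.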

[2] = test system: Calu-6; experiment: Synergistic antiproliferative activity against human Calu-6 cells assessed as combination index at ED50 measured after 72 hrs in presence of erlotinib by celltiter-glo assay; type: functional
Summary of the method: (§1)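 Cells grown in RPMI 1640 with 10% heat-inactivated FBS at 37°C, 5% CO₂. Seeded at 2 to 3 × 10³ per well; drugs added 24 h later. […] Viability read as cellular ATP by CellTiter-Glo. CI calculated by Chou–Talalay from median-effect plots at ED50, ED75 and ED90.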

[3] = test system: A-431; experiment: Synergistic antiproliferative activity against human A-431 cells assessed as combination index at ED75 measured after 72 hrs in presence of erlotinib by celltiter-glo assay; type: functional
Summary of the method: (§2)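 Cells were seeded at 2–3 × 10³ per well in RPMI 1640 with 10% FBS. At 24 h, MK-2206 and the partner drug were added simultaneously at constant concentration ratios spanning each agent's IC₅₀, for 72 h. Growth was read as cellular ATP by CellTiter-Glo. CI was taken from median-effect plots of each agent alone and in combination (Chou–Talalay), at ED₅₀, ED₇₅ and ED₉₀.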

[4] = test system: Calu-6; experiment: Synergistic antiproliferative activity against human Calu-6 cells assessed as combination index at ED75 measured after 72 hrs in presence of erlotinib by celltiter-glo assay; type: functional; summary of the method: as §1
[5] = test system: HCC1954; experiment: Synergistic antiproliferative activity against human HCC1954 cells assessed as combination index at ED75 measured after 72 hrs in presence of lapatinib by celltiter-glo assay; type: functional; summary of the method: as §1
[6] = test system: SK-BR-3; experiment: Synergistic antiproliferative activity against human SK-BR-3 cells assessed as combination index at ED90 measured after 72 hrs in presence of lapatinib by celltiter-glo assay; type: functional
[7] = test system: NCI-N87; experiment: Synergistic antiproliferative activity against human NCI-N87 cells assessed as combination index at ED90 measured after 72 hrs in presence of lapatinib by celltiter-glo assay; type: functional
[8] = target: RAC-alpha serine/threonine-protein kinase (Homo sapiens) (UniProt P31749); experiment: Inhibition of AKT in human HCC827 cells assessed as reduction in S6 phosphorylation at S240/S244 residues at 5 umol/L measured after 5 hrs in presence of erlotinib by Western blot analysis; type: cell-based; details: dose 5.0 µmol/L
RAC-alpha serine/threonine-protein kinase (Homo sapiens), sequence (P31749 whole entry): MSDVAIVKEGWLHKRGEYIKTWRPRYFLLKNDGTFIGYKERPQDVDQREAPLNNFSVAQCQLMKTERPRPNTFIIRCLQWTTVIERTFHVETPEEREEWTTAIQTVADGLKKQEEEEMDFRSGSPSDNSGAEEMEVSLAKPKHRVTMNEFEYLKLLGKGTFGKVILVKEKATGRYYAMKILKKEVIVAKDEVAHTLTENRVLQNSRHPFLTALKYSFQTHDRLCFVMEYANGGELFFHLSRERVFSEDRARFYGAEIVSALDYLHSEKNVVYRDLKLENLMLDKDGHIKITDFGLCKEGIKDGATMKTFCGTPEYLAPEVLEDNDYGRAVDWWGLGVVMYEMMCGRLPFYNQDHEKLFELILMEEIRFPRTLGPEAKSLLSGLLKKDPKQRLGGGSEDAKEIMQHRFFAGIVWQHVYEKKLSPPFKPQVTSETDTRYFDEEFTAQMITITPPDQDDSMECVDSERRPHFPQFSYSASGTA

[9] = test system: HCC70; experiment: Synergistic antiproliferative activity against human HCC70 cells assessed as combination index at ED50 measured after 96 hrs in presence of lapatinib by celltiter-glo assay; type: functional
[10] = test system: HCC70; experiment: Synergistic antiproliferative activity against human HCC70 cells assessed as combination index at ED90 treated 24 hrs prior to lapatinib and measured after 72 hrs by celltiter-glo assay; type: functional; details: time 96 hrs
[11] = test system: HCC70; experiment: Synergistic antiproliferative activity against human HCC70 cells assessed as combination index at ED90 measured after 96 hrs in presence of lapatinib by celltiter-glo assay; type: functional
[12] = test system: NCI-N87; experiment: Synergistic antiproliferative activity against human NCI-N87 cells assessed as combination index at ED90 measured after 96 hrs in presence of lapatinib by celltiter-glo assay; type: functional
[13] = target: RAC-alpha serine/threonine-protein kinase (Homo sapiens) (UniProt P31749); experiment: Inhibition of AKT in human HCC70 cells assessed as reduction in S6 phosphorylation at S240/S244 residues at 1 umol/L measured after 3 to 24 hrs in presence of lapatinib by Western blot analysis; type: cell-based; details: dose 1.0 µmol/L, time 3-24 hrs
Summary of the method: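 HCC70 cells at ~70% confluence were exposed to 10 µmol/L lapatinib, 1 µmol/L MK-2206, or both, for 0, 3, 6, 12 or 24 h. Lysates were prepared in Triton X-100/Tris buffer (pH 7.5) with protease and phosphatase inhibitors. Immunoblots after SDS-PAGE and nitrocellulose transfer were probed for pAkt and pS6.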

[14] = test system: HCC70; experiment: Antitumor activity against human HCC70 cells xenografted in CB17/icr SCID mouse assessed as tumor growth inhibition at 120 mg/kg, po administered 3 times per week for 3 weeks starting 2 hrs post-lapatinib treatment and measured twice a week during compound dosing by caliper method; type: functional, organism-based
Summary of the method: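 Female C.B-17/ICR-scid mice were given s.c. HCC70 cells in 50% Matrigel/50% PBS in the left flank. They were randomized at a mean tumor size of 0.2 cm³, n = 5 per group. Lapatinib (distilled water) was given at 100 mg/kg po, 5 d/wk for 3 wk. MK-2206 (30% Captisol) was given at 120 mg/kg po, 3×/wk, 2 h after lapatinib. Calipers twice weekly; volume = […] × 0.5.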

[15] = test system: SK-OV-3; experiment: Antitumor activity against human SK-OV-3 cells xenografted in CB17/icr SCID mouse assessed as tumor growth inhibition at 60 to 120 mg/kg, po administered 3 times per week for 2 weeks and measured twice a week during compound dosing by caliper method; type: functional, organism-based; details: dose 60-120 mg/kg
Summary of the method: (§3)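 SK-OV-3 cells were implanted s.c. into female C.B-17/ICR-scid mice, which were randomized at 0.13 cm³, n = 5. Lapatinib (water) was given at 100 mg/kg po on days 0–4 and 7–11. MK-2206 (30% Captisol) was given at 60 or 120 mg/kg po on days 0, 2, 4, 7, 9, 11. Tumor volume by calipers twice weekly.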

[16] = test system: SK-OV-3; experiment: Antitumor activity against human SK-OV-3 cells xenografted in po dosed CB17/icr SCID mouse assessed as tumor growth inhibition administered 3 times per week for 2 weeks starting 2 hrs post lapatinib treatment and measured twice a week during compound dosing by caliper method; type: functional, organism-based; details: dose 60-120 mg/kg; summary of the method: as §3
[17] = test system: MDA-MB-453; experiment: Synergistic antiproliferative activity against human MDA-MB-453 cells assessed as combination index at ED75 measured after 72 hrs in presence of docetaxel by celltiter-glo assay; type: functional; summary of the method: as §1
[18] = test system: MDA-MB-231; experiment: Synergistic antiproliferative activity against human MDA-MB-231 cells assessed as combination index at ED90 measured after 72 hrs in presence of docetaxel by celltiter-glo assay; type: functional; summary of the method: as §1
[19] = test system: A2780; experiment: Synergistic antiproliferative activity against human A2780 cells assessed as combination index at ED75 measured after 72 hrs in presence of 5-FU by celltiter-glo assay; type: functional; summary of the method: as §2
[20] = test system: A2780; experiment: Synergistic antiproliferative activity against human A2780 cells assessed as combination index at ED90 measured after 72 hrs in presence of carboplatin by celltiter-glo assay; type: functional; summary of the method: as §2
[21] = test system: NCI-H460; experiment: Synergistic antiproliferative activity against human NCI-H460 cells assessed as combination index at ED75 measured after 72 hrs in presence of 5-FU by celltiter-glo assay; type: functional
[22] = test system: NCI-H460; experiment: Synergistic antiproliferative activity against human NCI-H460 cells assessed as combination index at ED75 measured after 72 hrs in presence of carboplatin by celltiter-glo assay; type: functional
[23] = test system: NCI-H460; experiment: Synergistic antiproliferative activity against human NCI-H460 cells assessed as combination index at ED90 measured after 72 hrs in presence of 5-FU by celltiter-glo assay; type: functional
[24] = test system: NCI-H460; experiment: Induction of apoptosis in human NCI-H460 cells assessed as fold induction of capsase-3/7 activity measured after 24 to 48 hrs in presence of carboplatin by caspase-glo 3/7 assay; type: functional; details: time 24-48 hrs

SMILES: Cl.NC1(c2ccc(-c3nc4ccn5c(=O)[nH]nc5c4cc3-c3ccccc3)cc2)CCC1
- IC50 [1]: 300 nM
- CI50 [2]: 0.49
- CI75 [3]: 0.21
- CI75 [4]: 0.25
- CI75 [5]: 0.13
- CI90 [6]: 0.09
- CI90 [7]: 0.69
- inhibition [8]: Active
- CI50 [9]: 0.18
- CI90 [10]: 0.18
- CI90 [11]: 0.18
- CI90 [12]: 0.18
- inhibition [13]: Active
- TGI [14]: Active
- TGI [15]: Active
- TGI [16]: Dose-Dependent Effect
- CI75 [17]: 0.6
- CI90 [18]: 0.7
- CI75 [19]: 0.54
- CI90 [20]: 0.38
- CI75 [21]: 0.45
- CI75 [22]: 0.3
- CI90 [23]: 0.54
- fold change (FC) [24]: 1.4
